# High-throughput results from PubChem BioAssay.
# DENV2 CPE: inhibitors of DENV2 cytopathic effect | DENV2-infected cells, cytopathic effect rescue, plate reader | CPE inhibition, % at 9.99 µM | 350,000 tested, 1.7% active | AID 651640; in the data active = CPE inhibition above about 20%, passing the limit was not always enough; inconclusive = no clear call, values can overlap the other calls; tested in BHK-21 cells;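 also: 0% = median of neutral control wells and 100% = median of positive control wells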
# FGF22 binding: shifts melting point of recombinant human FGF22 | activity (Tm shift, normalised), % at 9.99 µM | Q9HCT0 | AID 651658 | 340,000 tested, 1.5% active | recombinant FGF22 thermal shift, SYPRO orange fluorescence; percent of sucrose octasulfate shift, DMSO zero;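 active = mean Tm shift, scaled 0 neutral to 100 positive control, at about 1.3% or above, every replicate too, limit read from the data; inconclusive = no clear call, values can overlap the other calls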
# Target sequence (Q9HCT0 whole entry, looked up): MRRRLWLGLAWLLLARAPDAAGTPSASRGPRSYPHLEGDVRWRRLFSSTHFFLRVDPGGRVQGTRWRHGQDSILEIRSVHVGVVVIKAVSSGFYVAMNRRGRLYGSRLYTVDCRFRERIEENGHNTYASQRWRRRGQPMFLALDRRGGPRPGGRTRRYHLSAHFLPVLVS
# SIRT5 block: sirtuin-5 (human) deacylase inhibition; Q9NXA8; 330,000 tested, 1.1% active; Purified SirT5, succinyl-peptide AMC, trypsin-coupled fluorescence; inhibition, % at 15 µM; in the data active = inhibition above about 15%; inconclusive = no clear call, values can overlap the other calls
# Target sequence (Q9NXA8 whole entry, looked up): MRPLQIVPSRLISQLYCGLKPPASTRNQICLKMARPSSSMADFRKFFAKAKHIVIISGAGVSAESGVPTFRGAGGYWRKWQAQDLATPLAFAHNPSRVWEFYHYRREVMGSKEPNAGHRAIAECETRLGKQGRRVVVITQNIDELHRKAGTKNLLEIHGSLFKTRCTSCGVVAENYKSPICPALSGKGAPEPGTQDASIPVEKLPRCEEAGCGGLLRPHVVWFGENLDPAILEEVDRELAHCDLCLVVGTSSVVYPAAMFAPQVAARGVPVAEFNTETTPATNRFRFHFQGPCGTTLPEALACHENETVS
# XiGFP reactiv: reactivates the inactive X chromosome in mouse fibroblasts; activation, % at 7.58 µM; XiGFP mouse fibroblasts, % GFP-positive cells imaging, 3 d; cells co-treated with 5-aza-dC sensitizer; scaled so ellipticine positive control = 100%; 360,000 tested, 0.055% active;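 active = mean normalized replicate activation at least 10% and every replicate at or above 10%; inconclusive = only one of the two criteria met; inactive = mean below 10% and not all replicates reach 10%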;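 also: 0% = median of on-plate neutral control wells and 100% = ellipticine 6 µM median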
#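 Material: SV40-immortalized XiGFP fibroblast cells, line 68-5-11 | Buffer or medium: DMEM containing 5-aza-dC | Dosing: One concentration, pinned | Times: 3 d treatment, 15 min room-temperature fixation | Controls: Ellipticine 6 µM positive control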
# FN deposit inh: fibronectin deposition inhibition. 350,000 tested, 0.086% active. AH1F fibroblasts, Alexa488-fibronectin deposition fluorescence, overnight. inhibition, % at 12.6 µM;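 active = mean inhibition across replicates of 30% or more, regardless of how many single replicates reach that level; inconclusive = mean under 30% yet at least half of replicates reach 30%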;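 also: positive control wells lacked labelled fibronectin entirely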
#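 Material – AH1F fibroblast monolayer, labelled fibronectin deposition · Reagent – labelled fibronectin 24 nM · Timing – 1 h adhesion, overnight exposure · Measured by – fluorescence at 485 nm excitation, 525 nm emission · Read-out – inhibition of fibronectin deposition signal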
# ARNT TACC3 PPI: disruptors of human ARNT/TACC3 interaction | Q9Y6A5 | AlphaScreen His-ARNT PAS-B/GST-TACC3 binding, luminescence; TACC3 fragment carries E629A point mutation | inhibition, % at 9.99 µM | 390,000 tested, 0.66% active | AID 623870;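 active = mean inhibition of replicates at least 50% and at least half of replicates each reaching 50%; inconclusive = half or more replicates reach 50% but mean below 50%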;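 also: 0% = complete ARNT plus TACC3 wells and 100% = ARNT alone without TACC3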
# Numbers without * were called inactive; ? = inconclusive; . = no result shown. This is a sample that favours compounds with a hit; in the whole collection about 3.8% have one here.
SMILES,DENV2 CPE,FGF22 binding,SIRT5 block,XiGFP reactiv,FN deposit inh,ARNT TACC3 PPI
C/C=C/c1ccc([C@H]2[C@@H](CO)N3C(=O)CN(C(=O)c4cccc(F)c4)C[C@@H]23)cc1,33*,.,0,0,.,.
CCC(=O)N1CC2(C1)[C@@H](c1ccccc1)[C@@H](CO)N2Cc1ccccc1F,24*,0,-1,0,.,.
Cn1cnc(CCNC(=O)C[C@@H]2CC[C@H]3[C@@H](COC[C@H](O)CN3C(=O)Nc3ccc(Cl)cc3)O2)c1,-5,0,2,0,-9,27
COc1cccc(NC(=O)N2C[C@H](O)COC[C@@H]3O[C@H](CC(=O)NC4Cc5ccccc5C4)CC[C@H]32)c1,-1,0,1,1,-8,7
CCOc1cc(/C=C(/C#N)c2nc3ccccc3[nH]2)ccc1OCc1ccc(C(=O)O)o1,.,.,.,.,-3,59*
COc1ccc(S(=O)(=O)Nc2ccc3c(c2)C(=O)N([C@H](C)CO)C[C@@H](C)[C@H](CN(C)Cc2ccc(C(F)(F)F)cc2)OCCCC[C@@H](C)O3)cc1,.,0,2,0,-13,4
CCC(=O)N(C)C[C@H]1Oc2cc(-c3cncnc3)ccc2S(=O)(=O)N([C@@H](C)CO)C[C@@H]1C,1,.,-4,-1,5,1
Fc1ccc(N2CCN(Cc3ccccn3)CC2)cc1,4,44*,-4,0,8,-2
CN1CCN(CCOCCOc2ccc(Br)cc2Cl)CC1,?,0,-3,0,-5,-11
O=C(C[C@@H]1C=C[C@H](NC(=O)c2ccccn2)[C@@H](CO)O1)NCc1cccc(F)c1,-9,0,-2,0,-2,10
O=C(c1ccc(F)cc1)N1CC(=O)N2[C@H](CO)[C@@H](c3ccc(C#CC4CC4)cc3)[C@H]2C1,-6,.,3,0,-9,.
CC(C)NC(=O)N(C)C[C@H]1Oc2ccc(NC(=O)Nc3ccc4c(c3)OCO4)cc2CC(=O)N([C@H](C)CO)C[C@H]1C,-8,0,-1,0,-2,-7
O=C(N[C@@H]1CC[C@@H](CCNS(=O)(=O)c2ccc(Cl)cc2)O[C@@H]1CO)c1ccccn1,?,0,-3,1,-1,-4
Cc1noc(C)c1NC(=O)Nc1ccc2c(c1)C(=O)N([C@@H](C)CO)C[C@@H](C)[C@@H](CN(C)Cc1ccc3c(c1)OCO3)OCCCC[C@@H](C)O2,11,0,.,0,1,-2
C[C@@H]1CN([C@@H](C)CO)C(=O)c2cccc(NC(=O)Nc3ccc4c(c3)OCO4)c2O[C@H]1CN(C)Cc1ccc2c(c1)OCO2,22*,0,-1,0,.,12
C[C@H](CO)N1C[C@H](C)[C@H](CN(C)C(=O)Nc2ccc(C(F)(F)F)cc2)OCCCC[C@H](C)Oc2ccc(NC(=O)Cc3ccccc3)cc2C1=O,12,0,.,0,.,-9
O=C(O)CCN1C(=O)/C(=C/c2ccc(-c3nc4ccccc4s3)o2)SC1=S,.,.,.,.,.,64*
C[C@@H]1CN([C@H](C)CO)C(=O)c2cccc(NS(=O)(=O)c3cccs3)c2O[C@H]1CN(C)C,-1,0,4,0,-7,-8
CNC[C@@H]1Oc2c(N)cccc2C(=O)N([C@H](C)CO)C[C@H]1C,-3,0,2,0,-7,0
CCCC#Cc1ccc([C@@H]2[C@@H](CO)N3C(=O)CN(S(=O)(=O)c4ccccc4C)C[C@@H]23)cc1,10,.,7,0,-9,.
COc1cc(CCC(=O)OCC(N)=O)cc(OC)c1OC,-3,43*,0,0,7,4
COc1ccccc1C#Cc1ccc2c(c1)[C@@H]1[C@@H](CCN1S(=O)(=O)c1ccc(F)cc1)[C@@H](CO)N2,29*,.,10,0,9,.
COc1ccc2c3c(n(C)c2c1)[C@H](CO)N(C(=O)Nc1ccc(F)cc1)CC31CN(C(=O)c2cccnc2)C1,25*,0,5,0,1,.
O=C(NC[C@@H]1[C@@H](c2ccccc2)[C@@H](CO)N1Cc1ccccn1)C1CC1,18,0,-2,0,.,23
Cc1ccc(S(=O)(=O)Nc2ccc3c(c2)C(=O)N([C@H](C)CO)C[C@H](C)[C@@H](CN(C)Cc2ccc(C(=O)Nc4ccccc4N)cc2)O3)cc1,20*,0,.,-1,.,.
SMILES,DENV2 CPE,FGF22 binding,SIRT5 block,XiGFP reactiv,FN deposit inh,ARNT TACC3 PPI
COc1ccc(C2=CC(=O)CC(c3ccc(OC)cc3)C2)cc1 (centres undefined),5,1,-1,0,1,2
C[C@@H]1CCCCO[C@H](CN(C)S(=O)(=O)c2ccc(Cl)cc2)[C@@H](C)CN([C@@H](C)CO)C(=O)c2cc(NC(=O)Nc3ccc(C(F)(F)F)cc3)ccc2O1,32*,0,.,0,-20,12
CCOc1cc(/C=C2\C(=O)N(c3ccc(C(N)=O)cc3)N=C2C)ccc1OC(=O)c1cccs1,.,.,.,.,.,14*
O=C(CN1CCOCC1)NCC[C@H]1CC[C@@H](NC(=O)Nc2ccc(F)cc2)[C@H](CO)O1,4,0,2,0,.,-8
COC(=O)c1c(NC(=O)C2(C)Cc3ccccc3C(=O)O2)sc2c1CCCC2 (centres undefined),.,.,19*,.,.,21
O=C(Nc1ccccc1F)c1nc[nH]c1C(=O)NCc1ccccc1,-8,0,0,0,-18,.
O=C(NCC(=O)N1CCN(C(c2ccccc2)c2ccccc2)CC1)c1ccccc1Br,5,0,20*,0,6,.
Cc1ccc(CSc2nnc(-c3ccncc3)o2)c(C)c1,0,43*,-1,0,.,0
OCCC1CN(Cc2ccsc2)CCN1C1CCCC1 (centres undefined),4,0,2,0,0,-5
CS(=O)(=O)N1[C@@H](CO)[C@@H](c2ccccc2)C12CN(C(=O)c1ccccc1F)C2,-8,0,19*,0,-2,.
CCS(=O)(=O)N1CCC2(CC1)CN(C(=O)c1cccc(F)c1)[C@@H](CO)c1c2c2ccc(OC)cc2n1C,4,.,-7,0,-2,.
Nc1sc(-c2ccccc2)cc1C(=O)NCCN1CCOCC1,26*,0,-1,0,11,.
C[C@@H]1CN([C@@H](C)CO)C(=O)Cc2cc(N(C)C)ccc2O[C@@H]1CN(C)Cc1ccc(C(F)(F)F)cc1,27*,-1,.,0,.,7
